Data as given in ChEMBL document CHEMBL3399991, “Design, synthesis and biological evaluation of a highly-potent and cancer cell selective folate-taxoid conjugate” (Bioorg Med Chem, 2015).

Columns and labels:
[1] = test system: L1210; assay: Cytotoxicity against folate receptor over-expressing mouse L1210 cells after 72 hrs by MTT assay; format: functional, cell-based; settings: L1210, 72 h
Method in brief: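 L1210FR cells grown in suspension in supplemented RPMI-1640. Resuspended directly in test solutions, 0.5–5,000 nM final, at 0.5–0.8 × 10^4 cells/well, DMSO ≤1%. Incubated 72 h. MTT 0.5 mg/mL for 3 h at 37 °C, formazan dissolved in 0.1 N HCl/isopropanol with 10% Triton X-100, absorbance at 570 nm. IC50 from four-parameter logistic fit, with standard errors.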

[2] = Cytotoxicity against folate receptor over-expressing mouse ID8 cells after 72 hrs by MTT assay; format: functional, cell-based; settings: ID8, 72 h
Method in brief: (§1)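 Adherent monolayers in RPMI-1640 with 5% heat-inactivated FBS, 5% NuSerum and PenStrep, 37 °C, 5% CO2. Seeded 0.5–1.5 × 10^4 cells/well and left to attach overnight, then medium replaced. Compound diluted from DMSO stock to 0.5–5,000 nM final, DMSO ≤1%, 72 h. MTT 0.5 mg/mL for 3 h at 37 °C, formazan dissolved in acidic isopropanol/Triton, A570. IC50 from four-parameter logistic fit.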

[3] = Cytotoxicity against folate receptor deficient human WI38 cells after 72 hrs by MTT assay; format: functional, cell-based; settings: WI-38, 72 h; method in brief: as §1
[4] = test system: MX1; assay: Cytotoxicity against folate receptor over-expressing human MX1 cells after 72 hrs by MTT assay; format: functional, cell-based; settings: MX1, 72 h; method in brief: as §1
[5] = test system: WI-38; assay: Selectivity index, ratio of IC50 for folate receptor deficient human WI38 cells to IC50 for folate receptor over-expressing mouse ID8 cells
[6] = test system: L1210; assay: Cytotoxicity against folate receptor over-expressing mouse L1210 cells incubated for 24 hrs followed by 6 equiv GSH-OEt addition and further incubated for another 48 by MTT assay; format: functional, cell-based; settings: L1210, 24 h
Method in brief: (§2)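 After 24 h treatment with the conjugate, glutathione ethyl ester (GSH-OEt, 6 equiv.) was added, followed by a further 48 h, 72 h total. Cells-permeable thiol ester. Compound 0.5–5,000 nM in RPMI-1640 medium. MTT read-out at 570 nm. IC50 from four-parameter logistic fit.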

[7] = test system: MX1; assay: Cytotoxicity against folate receptor over-expressing human MX1 cells incubated for 24 hrs followed by 6 equiv GSH-OEt addition and further incubated for another 48 by MTT assay; format: functional, cell-based; settings: MX1, 24 h; method in brief: as §2
[8] = test system: L1210; assay: Selectivity index, ratio of IC50 for folate receptor deficient human WI38 cells to IC50 for folate receptor over-expressing mouse L1210 cells
[9] = test system: MX1; assay: Selectivity index, ratio of IC50 for folate receptor deficient human WI38 cells to IC50 for folate receptor over-expressing human MX1 cells
[10] = test system: MX1; assay: Cytotoxicity against folate receptor over-expressing human MX1 cells incubated for 24 hrs followed by 6 equiv GSH addition and further incubated for another 48 by MTT assay; format: functional, cell-based; settings: MX1, 24 h
Method in brief: (§3)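 Cells were exposed to the conjugate for 24 h, then reduced glutathione (GSH, 6 equiv.) was added and incubation continued 48 h, 72 h in total. Compound range 0.5–5,000 nM in RPMI-1640 medium, which contains folic acid. Read-out by MTT at 570 nm. IC50 from four-parameter logistic curve.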

[11] = test system: L1210; assay: Cytotoxicity against folate receptor over-expressing mouse L1210 cells incubated for 24 hrs followed by 6 equiv GSH addition and further incubated for another 48 by MTT assay; format: functional, cell-based; settings: L1210, 24 h; method in brief: as §3

Compound | IC50 [1] [nM] | IC50 [2] [nM] | IC50 [3] [nM] | IC50 [4] [nM] | Ratio IC50 [5] | IC50 [6] [nM] | IC50 [7] [nM] | Ratio IC50 [8] | Ratio IC50 [9] | IC50 [10] [nM] | IC50 [11] [nM]
CC(=O)O[C@@]12CO[C@@H]1C[C@H](O)[C@@]1(C)C(=O)[C@H](OC(=O)C3CC3)C3=C(C)[C@@H](OC(=O)[C@H](O)[C@H](C=C(C)C)NC(=O)OC(C)(C)C)C[C@@](O)([C@@H](OC(=O)c4ccccc4)[C@H]21)C3(C)C | 2.66 | 2.82 | 4.89 | 1.89 |  |  |  |  |  |  | 
CC(=O)O[C@@]12CO[C@@H]1C[C@H](O)[C@@]1(C)C(=O)[C@H](OC(=O)C3CC3)C3=C(C)[C@@H](OC(=O)[C@H](OC(=O)Cc4ccccc4SSC(C)CCC(=O)NCCCOCCOCCOCCCNC(=O)c4ccc(CC5CCCCCc6c5nnn6CCOCCOCCOCCNC(=O)CC[C@@H](NC(=O)CC[C@@H](NC(=O)c5ccc(NCc6cnc7nc(N)nc(O)c7n6)cc5)C(=O)O)C(=O)N[C@H](CCCNC(=N)N)C(=O)O)cc4)[C@H](C=C(C)C)NC(=O)OC(C)(C)C)C[C@@](O)([C@@H](OC(=O)c4ccccc4)[C@H]21)C3(C)C (some centres undefined) | 3.51 | 2.52 | > 5000 | 3.43 | >1000 | 3.35 | 2.08 | >1000 | >1000 | 3.42 | 3.87
CC(=O)O[C@H]1C(=O)[C@@]2(C)[C@H]([C@H](OC(=O)c3ccccc3)[C@]3(O)C[C@H](OC(=O)[C@H](O)[C@@H](NC(=O)c4ccccc4)c4ccccc4)C(C)=C1C3(C)C)[C@]1(OC(C)=O)CO[C@@H]1C[C@@H]2O [PACLITAXEL] | 27.6 | 13.8 | 55.7 | 5.59 |  |  |  |  |  |  | 
